Results published in ChEMBL document CHEMBL3865799, “Synthesis of a series of novel dihydroartemisinin monomers and dimers containing chalcone as a linker and their anticancer activity” (Eur J Med Chem, 2016).

Legend:
[1] = Cytotoxicity against human HL60 cells assessed as cell growth inhibition at 50 uM after 48 hrs by MTT assay; type: functional; details: HL-60, 48 h, read-out: GI
How it was run: (§1)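 HL-60 suspension cells, 1.5 × 10^4 per well, grown at 37 °C in 5% CO2 with 10% FCS. Treated 48 h with compound in DMSO (vehicle <0.2% v/v). MTT added 3 h before the end. Formazan dissolved in DMSO and read at 570 nm (reference 620 nm). % growth inhibition computed against untreated cells; IC50 taken from the concentration series.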

[2] = Cytotoxicity against human MIAPaCa2 cells assessed as cell growth inhibition at 30 uM after 48 hrs by MTT assay; type: functional; details: MIA PaCa-2, 48 h, read-out: GI
How it was run: (§2)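 Adherent lines at 70–75% confluence, grown at 37 °C in 5% CO2 with 10% FCS. Exposed 48 h to compound in DMSO (vehicle <0.2% v/v). MTT dye added 3 h before termination; formazan dissolved in DMSO, OD 570 nm with 620 nm reference. Growth inhibition expressed as % of untreated; IC50 taken from the dose series.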

[3] = Cytotoxicity against human MIAPaCa2 cells assessed as cell growth inhibition at 50 uM after 48 hrs by MTT assay; type: functional; details: MIA PaCa-2, 48 h, read-out: GI; how it was run: as §2
[4] = Cytotoxicity against human PC3 cells assessed as cell growth inhibition at 30 uM after 48 hrs by MTT assay; type: functional; details: PC-3, 48 h, read-out: GI; how it was run: as §2
[5] = Cytotoxicity against human PC3 cells assessed as cell growth inhibition at 50 uM after 48 hrs by MTT assay; type: functional; details: PC-3, 48 h, read-out: GI; how it was run: as §2
[6] = Cytotoxicity against human HepG2 cells assessed as cell growth inhibition at 30 uM after 48 hrs by MTT assay; type: functional; details: HepG2, 48 h, read-out: GI; how it was run: as §2
[7] = Cytotoxicity against human HepG2 cells assessed as cell growth inhibition at 50 uM after 48 hrs by MTT assay; type: functional; details: HepG2, 48 h, read-out: GI; how it was run: as §2
[8] = Cytotoxicity against human LS180 cells assessed as cell growth inhibition at 30 uM after 48 hrs by MTT assay; type: functional; details: LS180, 48 h, read-out: GI; how it was run: as §2
[9] = Cytotoxicity against human HL60 cells assessed as cell growth inhibition at 0.5 uM after 48 hrs by MTT assay; type: functional; details: HL-60, 48 h, read-out: GI; how it was run: as §1
[10] = Cytotoxicity against human HL60 cells assessed as cell growth inhibition at 1 uM after 48 hrs by MTT assay; type: functional; details: HL-60, 48 h, read-out: GI; how it was run: as §1
[11] = Cytotoxicity against human HL60 cells assessed as cell growth inhibition at 10 uM after 48 hrs by MTT assay; type: functional; details: HL-60, 48 h, read-out: GI; how it was run: as §1
[12] = Cytotoxicity against human HL60 cells assessed as cell growth inhibition after 48 hrs by MTT assay; type: functional, cell-based; details: HL-60, 48 h; how it was run: as §1
Vero [13] = assay: Selectivity index, ratio of IC50 for African green monkey Vero cells to IC50 for human HL60 cells; type: functional
How it was run: (§3)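 Suspension cells were seeded at 1.5 × 10^4 per well and adherent lines at 70–75% confluence, then exposed to a range of concentrations. MTT was added 3 h before the end, formazan dissolved in DMSO, and OD read at 570 nm (reference 620 nm). Growth inhibition was taken relative to untreated cells. IC50 came from the MTT data; SI = IC50 in Vero cells / IC50 in the tumour line.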

[14] = Cytotoxicity against human MIAPaCa2 cells assessed as cell growth inhibition after 48 hrs by MTT assay; type: functional, cell-based; details: MIA PaCa-2, 48 h; how it was run: as §2
Vero [15] = assay: Selectivity index, ratio of IC50 for African green monkey Vero cells to IC50 for human MIAPaCa2 cells; type: functional; how it was run: as §3
[16] = Cytotoxicity against human PC3 cells assessed as cell growth inhibition after 48 hrs by MTT assay; type: functional, cell-based; details: PC-3, 48 h
How it was run: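 Exposed 48 h to compound in DMSO (vehicle <0.2% v/v). MTT dye added 3 h before termination; formazan dissolved in DMSO, OD 570 nm with 620 nm reference. Growth inhibition expressed as % of untreated; IC50 taken from the dose series.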

[17] = Cytotoxicity against human HepG2 cells assessed as cell growth inhibition after 48 hrs by MTT assay; type: functional, cell-based; details: HepG2, 48 h; how it was run: as §2
HepG2 = assay: Selectivity index, ratio of IC50 for African green monkey Vero cells to IC50 for human HepG2 cells; type: functional; how it was run: as §3
[18] = Cytotoxicity against human LS180 cells assessed as cell growth inhibition after 48 hrs by MTT assay; type: functional, cell-based; details: LS180, 48 h; how it was run: as §2
[19] = Cell cycle arrest in human HL60 cells assessed as accumulation at G1 phase at 0.2 uM after 24 hrs by propidium iodide-DNA fluorescence based FACS analysis (reference value: 46 %); type: functional; details: HL-60
How it was run: (§4)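 HL-60 cells seeded at 0.5 × 10^6 cells/ml, exposed 24 h to compound (DMSO vehicle, <0.2% v/v). Pelleted at 400×g, PBS-washed, fixed in 70% ethanol at 4 °C overnight. RNase A treatment at 37 °C for 1.30 h, then propidium iodide staining for 20 min. Flow cytometry on 10,000 events, FL2-A vs FL2-W; subG0 (apoptotic) and phase populations gated.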

[20] = Cell cycle arrest in human HL60 cells assessed as accumulation at S phase at 0.2 uM after 24 hrs by propidium iodide-DNA fluorescence based FACS analysis (reference value: 53 %); type: functional; details: HL-60; how it was run: as §4
[21] = Cell cycle arrest in human HL60 cells assessed as accumulation at S phase at 0.5 uM after 24 hrs by propidium iodide-DNA fluorescence based FACS analysis (reference value: 53 %); type: functional; details: HL-60; how it was run: as §4
[22] = Cell cycle arrest in human HL60 cells assessed as accumulation at G2 phase at 0.5 uM after 24 hrs by propidium iodide-DNA fluorescence based FACS analysis (reference value: 1 %); type: functional; details: HL-60; how it was run: as §4
[23] = Cell cycle arrest in human HL60 cells assessed as accumulation at G1 phase at 1 uM after 24 hrs by propidium iodide-DNA fluorescence based FACS analysis (reference value: 46 %); type: functional; details: HL-60; how it was run: as §4
[24] = Cell cycle arrest in human HL60 cells assessed as accumulation at S phase at 1 uM after 24 hrs by propidium iodide-DNA fluorescence based FACS analysis (reference value: 53 %); type: functional; details: HL-60; how it was run: as §4
[25] = Cell cycle arrest in human HL60 cells assessed as accumulation at G2 phase at 1 uM after 24 hrs by propidium iodide-DNA fluorescence based FACS analysis (reference value: 1 %); type: functional; details: HL-60; how it was run: as §4
[26] = Cell cycle arrest in human HL60 cells assessed as accumulation at G2 phase at 5 uM after 24 hrs by propidium iodide-DNA fluorescence based FACS analysis (reference value: 1 %); type: functional; details: HL-60; how it was run: as §4
HL-60 [27] = assay: Induction of apoptosis in human HL60 cells assessed as loss of mitochondrial membrane potential at 0.2 uM after 24 hrs by Rh123 dye-based FACS analysis (reference value: 5%); type: functional
HL-60 [28] = assay: Induction of apoptosis in human HL60 cells assessed as loss of mitochondrial membrane potential at 0.5 uM after 24 hrs by Rh123 dye-based FACS analysis (reference value: 5%); type: functional
HL-60 [29] = assay: Induction of apoptosis in human HL60 cells assessed as loss of mitochondrial membrane potential at 1 uM after 24 hrs by Rh123 dye-based FACS analysis (reference value: 5%); type: functional
HL-60 [30] = assay: Induction of apoptosis in human HL60 cells assessed as loss of mitochondrial membrane potential at 5 uM after 24 hrs by Rh123 dye-based FACS analysis (reference value: 5%); type: functional

Structure (SMILES) | inhibition of growth at 50 µM [1] [%] | inhibition of growth at 30 µM [2] [%] | inhibition of growth at 50 µM [3] [%] | inhibition of growth at 30 µM [4] [%] | inhibition of growth at 50 µM [5] [%] | inhibition of growth at 30 µM [6] [%] | inhibition of growth at 50 µM [7] [%] | inhibition of growth at 30 µM [8] [%] | inhibition of growth at 0.5 µM [9] [%] | inhibition of growth at 1 µM [10] [%] | inhibition of growth at 10 µM [11] [%] | IC50 [12] [µM] | Ratio IC50 (Vero [13]) | IC50 [14] [µM] | Ratio IC50 (Vero [15]) | IC50 [16] [µM] | IC50 [17] [µM] | Ratio IC50 (HepG2) | IC50 [18] [µM] | Activity [19] [%] | further results
C[C@H]1[C@@H](OCCOc2cccc(C(=O)/C=C/c3ccc(O)cc3)c2)O[C@@H]2O[C@@]3(C)CC[C@H]4[C@H](C)CC[C@@H]1[C@@]24OO3 | 94.8 | 37.8 to 77.4 | 88.6 | 83.5 | 87.9 | 37.8 to 77.4 | 33.2 to 64.5 | 25.2 | 52.9 | 57 | 88.7 | 0.4 | 180 | 39 | 32 | 18 | 15 | 55 | > 50 | 49 | Activity [20]: 46%; Activity [21]: 38%; Activity [22]: 8%; Activity [23]: 52%; Activity [24]: 29%; Activity [25]: 19%; Activity [26]: 16%; Activity (HL-60 [27]): 7%; Activity (HL-60 [28]): 34%; Activity (HL-60 [29]): 50%; Activity (HL-60 [30]): 58%
C[C@H]1[C@@H](OCCOc2ccc(/C=C/C(=O)c3ccc(O)cc3)cc2)O[C@@H]2O[C@@]3(C)CC[C@H]4[C@H](C)CC[C@@H]1[C@@]24OO3 | 93.6 | 68.3 to 86.8 | 88.8 | 88.6 | 88.9 | 68.3 to 86.8 | 55.2 to 82.3 | 55.2 | 58.2 | 78.8 | 88.4 | 0.3 | 240 | 22 | 88 | 14 | 7 | 450 | 24 | 49 | Activity [20]: 46%; Activity [21]: 32%; Activity [22]: 9%; Activity [23]: 14%; Activity [24]: 70%; Activity [25]: 16%; Activity [26]: 10%; Activity (HL-60 [27]): 9%; Activity (HL-60 [28]): 27%; Activity (HL-60 [29]): 53%; Activity (HL-60 [30]): 61%
C[C@H]1[C@@H](O)O[C@@H]2O[C@@]3(C)CC[C@H]4[C@H](C)CC[C@@H]1[C@@]24OO3 [ARTENIMOL] | 93 | 58 | 71 | 41 | 43 | 36 | 39 | 32 | 36 | 48.1 | 63 | 2 | 63 | 58 | 12 | > 100 | 29 | 1.81 | 32 | 49 | Activity [20]: 49%; Activity [21]: 37%; Activity [22]: 5%; Activity [23]: 62%; Activity [24]: 34%; Activity [25]: 4%; Activity [26]: 5%; Activity (HL-60 [27]): 8%; Activity (HL-60 [28]): 20%; Activity (HL-60 [29]): 32%; Activity (HL-60 [30]): 41%
